Experiments:
[1] = target: Indoleamine 2,3-dioxygenase 1 (Mus musculus, UniProt P28776); test: Inhibition of IDO1 in recombinant IFN-gamma induced mouse M109 cells incubated for 18 hrs by fluorescence microplate reader assay; format: cell-based
In short: (§1)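 HeLa (human) or M109 (murine) cells induced with IFNγ to express IDO1, then cellular IDO1 activity measured; values are the average of N = 2 unless noted.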

[2] = target: T1, Indoleamine 2,3-dioxygenase 1 (Homo sapiens, UniProt P14902); test: Inhibition of IDO1 in recombinant IFN-gamma induced human HeLa cells incubated for 18 hrs by fluorescence microplate reader assay; in short: as §1
T1 sequence (P14902 whole entry): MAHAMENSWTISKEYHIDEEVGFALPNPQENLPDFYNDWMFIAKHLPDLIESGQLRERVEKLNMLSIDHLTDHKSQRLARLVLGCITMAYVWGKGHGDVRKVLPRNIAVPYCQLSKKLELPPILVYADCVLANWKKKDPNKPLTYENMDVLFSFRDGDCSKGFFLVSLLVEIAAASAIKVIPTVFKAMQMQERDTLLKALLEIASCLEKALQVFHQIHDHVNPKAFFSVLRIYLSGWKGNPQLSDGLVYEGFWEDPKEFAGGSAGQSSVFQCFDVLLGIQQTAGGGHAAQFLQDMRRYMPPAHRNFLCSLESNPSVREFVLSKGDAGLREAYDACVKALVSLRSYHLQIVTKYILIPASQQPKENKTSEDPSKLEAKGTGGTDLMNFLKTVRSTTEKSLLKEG

[3] = Metabolic stability in human liver microsomes assessed as parent compound remaining at 0.5 uM after 10 mins; format: ADME, Microsome; settings: read-out: Stabilty
In short: (§2)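 Parent compound at 0.5 μM incubated 10 min with 1 mg/mL human, mouse or rat liver microsomes; fraction of parent remaining reported; average of N = 2 unless noted.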

[4] = target: T1, Indoleamine 2,3-dioxygenase 1; test: Inhibition of IDO1 in IFN-gamma/LPS induced human whole blood assessed as tryptophan/kynurenine level measured after 18 hrs by RapidFire mass spectrometry; format: tissue-based
[5] = Metabolic stability in mouse liver microsomes assessed as parent compound remaining at 0.5 uM after 10 mins; format: ADME, Microsome; settings: read-out: Stabilty; in short: as §2
[6] = Metabolic stability in rat liver microsomes assessed as parent compound remaining at 0.5 uM after 10 mins; format: ADME, Microsome; settings: read-out: Stabilty; in short: as §2

Chain of Indoleamine 2,3-dioxygenase 1 (Mus musculus, UniProt P28776) (P28776 whole entry): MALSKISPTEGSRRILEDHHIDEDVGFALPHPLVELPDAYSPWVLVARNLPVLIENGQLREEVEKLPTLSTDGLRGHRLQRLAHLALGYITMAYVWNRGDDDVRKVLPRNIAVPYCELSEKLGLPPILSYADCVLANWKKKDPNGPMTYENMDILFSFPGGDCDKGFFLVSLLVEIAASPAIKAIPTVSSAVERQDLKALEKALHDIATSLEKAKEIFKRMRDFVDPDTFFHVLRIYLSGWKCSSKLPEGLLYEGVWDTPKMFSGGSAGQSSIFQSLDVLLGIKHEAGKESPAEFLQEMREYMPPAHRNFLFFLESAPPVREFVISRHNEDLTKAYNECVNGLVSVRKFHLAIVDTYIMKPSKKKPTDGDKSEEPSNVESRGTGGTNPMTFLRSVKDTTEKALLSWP

SMILES	IC50 [1] [nM]	IC50 [2] [nM]	remaining at 10 min, 0.5 µM [3] [%]	IC50 [4] [nM]	remaining at 10 min, 0.5 µM [5] [%]	remaining at 10 min, 0.5 µM [6] [%]
CCC(c1nc2ccc(Cl)cc2[nH]1)[C@H]1CC[C@H](Oc2ccnc3ccccc23)CC1 (stereo not given in full)	52	7	84	36	82	80
C[C@@H](c1nnc(-c2ccc(Cl)cc2)[nH]1)[C@H]1CC[C@@H](c2ccnc3ccc(F)cc32)CC1	286	20	88		69	82
C[C@@H](c1nnc(-c2ccc(Cl)cc2)o1)[C@H]1CC[C@@H](c2ccnc3ccc(F)cc32)CC1	348	239	68		41	23
CCC(Nc1nnc(-c2ccc(OC)cc2)o1)[C@H]1CC[C@@H](c2ccnc3ccc(F)cc32)CC1 (stereo not given in full)	31	6	66	16	31	45
C[C@@H](c1nc2ccc(F)cc2[nH]1)[C@H]1CC[C@@H](c2ccnc3ccc(F)cc32)CC1	22	3	42		5	0
C[C@@H](c1ncc(-c2ccc(Cl)cc2)o1)[C@H]1CC[C@@H](c2ccnc3ccc(F)cc32)CC1	631	495	97		78	62
COc1ccc(Nc2nnc([C@H](C)[C@H]3CC[C@@H](c4ccnc5ccc(F)cc54)CC3)o2)cc1	451	165	18		2	0.4
COc1ccc(-c2nnc(N[C@H](C)[C@H]3CC[C@@H](c4ccnc5ccc(F)cc54)CC3)o2)cc1	14	3	64		17	35
C[C@@H](c1ncc(-c2ccc(Cl)cc2)[nH]1)[C@H]1CC[C@@H](c2ccnc3ccc(F)cc32)CC1	80	11	58		59	3

Results, then the compound that gave them:

IC50 [1] [nM]	IC50 [2] [nM]	remaining at 10 min, 0.5 µM [3] [%]	IC50 [4] [nM]	remaining at 10 min, 0.5 µM [5] [%]	remaining at 10 min, 0.5 µM [6] [%]	SMILES
6	3	83	50	39	100	CCC(Nc1nnc(-c2ccc(OC)cc2)o1)[C@H]1CC[C@@H](c2ccnc3ccc(C(F)(F)F)cc32)CC1 (stereo not given in full)
	3		32		8	C[C@@H](c1nc2ccc(Cl)cc2[nH]1)[C@H]1CC[C@@H](c2ccnc3ccc(F)cc32)CC1
3	2	82	9	49	27	CCC(c1nc2ccc(Cl)cc2[nH]1)[C@H]1CC[C@@H](c2ccnc3ccc(F)cc32)CC1 (stereo not given in full)
36	3	54	14	8	52	CCC(Nc1nnc(-c2ccc(OC)cc2)o1)[C@H]1CC[C@@H](c2ccnc3c(F)cc(F)cc32)CC1 (stereo not given in full)
5	2	78	6	7	35	CCC(c1nc2ncc(Cl)cc2[nH]1)[C@H]1CC[C@@H](c2ccnc3ccc(F)cc32)CC1 (stereo not given in full)
44	3	57	31	19	24	COCC(Nc1nnc(-c2ccc(OC)cc2)o1)[C@H]1CC[C@@H](c2ccnc3ccc(F)cc32)CC1 (stereo not given in full)

— ChEMBL document CHEMBL4715934, “Discovery of Imidazopyridines as Potent Inhibitors of Indoleamine 2,3-Dioxygenase 1 for Cancer Immunotherapy” (ACS Med Chem Lett, 2021)
